# Measured values from ChEMBL document CHEMBL5705894, “SB1518, a novel macrocyclic pyrimidine-based JAK2 inhibitor for the treatment of myeloid and lymphoid malignancies” (Leukemia, 2011).
# The source made the active and inactive calls. No cut-off for these calls is given here.
# How the values were obtained:
# [1] = tested on: SNU-387; experiment: Antiproliferative activity against human SNU-387 cells assessed as inhibition of cell viability incubated for 48 hrs by CellTiterGlo assay; type: functional, cell-based; details: SNU-387, 48 h
# How it was run: (§1)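 Cells seeded at 30–50% confluency in 96-well plates, then treated the next day in triplicate at up to 10 μM for 48 h. Viability read by CellTiter-Glo luminescence. IC50 taken from fitted dose–response curves.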
# [2] = tested on: MOLT-4; experiment: Antiproliferative activity against human MOLT-4 cells assessed as inhibition of cell viability incubated for 48 hrs by CellTiterGlo assay; type: functional, cell-based; details: MOLT-4, 48 h; how it was run: as §1
# [3] = tested on: Mus musculus; experiment: In vivo inhibition of JAK2 V617F mutant in SCID Beige mouse xenografted with human SET2 cells assessed as decreased STAT5 phosphorylation at Y694 by immunoblotting analysis; type: functional, organism-based; details: dose 75-150 mg/kg, route po
# How it was run: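 Subcutaneous SET-2 tumors in SCID beige mice. Single oral doses of 75 or 150 mg/kg were given at about 300 mm3 tumor size; in the chronic arm, dosing ran for 18 days. Tumors were collected 3 h post-dose, lysed, and immunoblotted for pJAK2 (Y1007/8) and pSTAT5.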
# [4] = tested on: SET-2; experiment: Induction of apoptosis in human SET2 cells assessed as activation of caspase-3/7 incubated for 16 hrs; type: functional, cell-based
# How it was run: (§2)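 SET-2 and Karpas 1106P cells were exposed to graded drug concentrations for 16 h. Apoptosis was read as caspase-3/7 activation.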
# [5] = tested on: MOLM-13; experiment: Antiproliferative activity against human MOLM-13 cells harboring FLT3-ITD mutant assessed as inhibition of cell viability incubated for 48 hrs by CellTiterGlo assay; type: functional, cell-based; details: MOLM-13, 48 h; how it was run: as §1
# [6] = tested on: Tyrosine-protein kinase JAK2 (Homo sapiens), O60674 [V617F]; details: HEL 92.1.7, dose 8-1000 nM, time 3.0 hrs
# [7] = tested on: Tyrosine-protein kinase JAK2 (Mus musculus), Q62120 [V617F]; experiment: Inhibition of JAK2 V617F mutant expressed in mouse BaF3 cells assessed as reduction of STAT5 phosphorylation at Y694 by Western blotting analysis; type: cell-based
# [8] = tested on: MKN-7; experiment: Antiproliferative activity against human MKN-7 cells assessed as inhibition of cell viability incubated for 48 hrs by CellTiterGlo assay; type: functional, cell-based; details: MKN-7, 48 h; how it was run: as §1
# [9] = tested on: CHL-1; experiment: Antiproliferative activity against human CHL-1 cells assessed as inhibition of cell viability incubated for 48 hrs by CellTiterGlo assay; type: functional, cell-based; details: CHL-1, 48 h; how it was run: as §1
# [10] = tested on: Karpas-1106P; experiment: Induction of cell cycle arrest in human KARPAS-1106P cells expressing JAK2 assessed as accumulation of cells at G0/1 phase incubated for 24 hrs by PI staining based flow cytometry; type: functional
# How it was run: (§3)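 Cells were fixed in 70% ice-cold ethanol and stained with propidium iodide, then analysed by flow cytometry for cell-cycle distribution.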
# [11] = tested on: MV4-11; experiment: Antiproliferative activity against human MV4-11 cells harboring FLT3-ITD mutant assessed as inhibition of cell viability incubated for 48 hrs by CellTiterGlo assay; type: functional, cell-based; details: MV4-11, 48 h; how it was run: as §1
# [12] = tested on: Karpas-1106P; experiment: Induction of apoptosis in human KARPAS-1106P cells assessed as activation of caspase-3/7 incubated for 16 hrs; type: functional, cell-based; how it was run: as §2
# [13] = tested on: Tyrosine-protein kinase JAK2 (Homo sapiens), O60674 [V617F]; details: HEL 92.1.7, dose 1000.0 nM, time 3.0 hrs
# [14] = tested on: Tyrosine-protein kinase JAK2 (Mus musculus), Q62120 [V617F]; experiment: Inhibition of JAK2 V617F mutant expressed in mouse BaF3 cells assessed as decreased total tyrosine phosphorylation at 1000 nM incubated for 3 hrs by Western blotting analysis; type: cell-based
# [15] = tested on: Karpas-1106P; experiment: Antiproliferative activity against human KARPAS-1106P cells harboring JAK2 assessed as inhibition of cell viability incubated for 48 hrs by CellTiterGlo assay; type: functional, cell-based; how it was run: as §1
# [16] = tested on: LNCaP; experiment: Antiproliferative activity against human LNCaP cells assessed as inhibition of cell viability incubated for 48 hrs by CellTiterGlo assay; type: functional, cell-based; how it was run: as §1
# [17] = tested on: Tyrosine-protein kinase JAK2 (Homo sapiens), O60674 [V617F]; details: HEL 92.1.7, dose 1000.0 nM, time 4-24 hrs
# [18] = tested on: NCI-H322M; experiment: Antiproliferative activity against human NCI-H322M cells assessed as inhibition of cell viability incubated for 48 hrs by CellTiterGlo assay; type: functional, cell-based; how it was run: as §1
# [19] = tested on: Tyrosine-protein kinase JAK2 (Mus musculus), Q62120 [V617F]; experiment: Inhibition of JAK2 V617F mutant transfected in mouse BaF3 cells assessed as increased JAK2 phosphorylation at Y1007/8 at 8 to 1000 nM incubated for 3 hrs by Western blotting analysis; type: cell-based; details: dose 8-1000 nM
# [20] = tested on: Karpas-1106P; experiment: Induction of cell cycle arrest in human KARPAS-1106P cells expressing JAK2 assessed as decrease in accumulation of cells at S phase incubated for 24 hrs by PI staining based flow cytometry; type: functional; how it was run: as §3
# [21] = molecular target: Tyrosine-protein kinase JAK2 (Homo sapiens) (UniProt O60674); details: HEK-293T, dose 8-1000 nM, time 3.0 hrs
# [22] = tested on: T47D; experiment: Antiproliferative activity against human T47D cells assessed as inhibition of cell viability incubated for 48 hrs by CellTiterGlo assay; type: functional, cell-based
# How it was run: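 Cells from ATCC, grown per supplier guidance, were seeded at 30–50% confluency and dosed the next day in triplicate at concentrations up to 10 μM for 48 h. Viability was read by luminescent ATP (CellTiter-Glo), and IC50 was fitted from dose–response curves.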
# [23] = tested on: SET-2; experiment: Induction of cell cycle arrest in human SET2 cells expressing JAK2 V617F mutant assessed as accumulation of cells at G0/1 phase incubated for 24 hrs by PI staining based flow cytometry; type: functional; how it was run: as §3
# [24] = tested on: SNU-475; experiment: Antiproliferative activity against human SNU-475 cells assessed as inhibition of cell viability incubated for 48 hrs by CellTiterGlo assay; type: functional, cell-based; details: SNU-475, 48 h; how it was run: as §1
# [25] = molecular target: Tyrosine-protein kinase JAK2 (Homo sapiens) (UniProt O60674); details: HEK-293T, dose 8-1000 nM, time 3.0 hrs; remark: listed apart in the source
# [26] = In vivo inhibition of JAK2 V617F mutant in athymic BALB/c nude mouse xenografted with mouse BaF3 cells administered for 24 hrs; type: functional
# [27] = tested on: SET-2; experiment: Anti-tumor activity against human SET2 cells xenografted in SCID Beige mouse assessed as tumor growth inhibition at 150 mg/kg, po administered for 18 days and measured twice a week relative to control; type: functional; details: SET-2, 432 h, time 18 day, read-out: TGI
# How it was run: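 SCID beige mice received 5 × 10^6 SET-2 cells subcutaneously in the right flank, in serum-free medium mixed 1:1 with Matrigel. Dosing began when tumors averaged about 280 mm3 (day 31). Oral gavage at 10 ml/kg for 18 consecutive days, 12 mice per group. Caliper volume = (w² × l)/2. Animals were killed 3 h after the final dose.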
# [28] = molecular target: Tyrosine-protein kinase JAK2 (Homo sapiens) (UniProt O60674); details: Jurkat, dose 40-1000 nM, time 3.0 hrs
# [29] = Induction of apoptosis in human EPC cells derived from polycythemia vera patients assessed as activation of caspase-3/7 level incubated for 16 hrs; type: toxicity, cell-based; details: Homo sapiens, EPC
# Sequence of Tyrosine-protein kinase JAK2 (Homo sapiens) (O60674 whole entry): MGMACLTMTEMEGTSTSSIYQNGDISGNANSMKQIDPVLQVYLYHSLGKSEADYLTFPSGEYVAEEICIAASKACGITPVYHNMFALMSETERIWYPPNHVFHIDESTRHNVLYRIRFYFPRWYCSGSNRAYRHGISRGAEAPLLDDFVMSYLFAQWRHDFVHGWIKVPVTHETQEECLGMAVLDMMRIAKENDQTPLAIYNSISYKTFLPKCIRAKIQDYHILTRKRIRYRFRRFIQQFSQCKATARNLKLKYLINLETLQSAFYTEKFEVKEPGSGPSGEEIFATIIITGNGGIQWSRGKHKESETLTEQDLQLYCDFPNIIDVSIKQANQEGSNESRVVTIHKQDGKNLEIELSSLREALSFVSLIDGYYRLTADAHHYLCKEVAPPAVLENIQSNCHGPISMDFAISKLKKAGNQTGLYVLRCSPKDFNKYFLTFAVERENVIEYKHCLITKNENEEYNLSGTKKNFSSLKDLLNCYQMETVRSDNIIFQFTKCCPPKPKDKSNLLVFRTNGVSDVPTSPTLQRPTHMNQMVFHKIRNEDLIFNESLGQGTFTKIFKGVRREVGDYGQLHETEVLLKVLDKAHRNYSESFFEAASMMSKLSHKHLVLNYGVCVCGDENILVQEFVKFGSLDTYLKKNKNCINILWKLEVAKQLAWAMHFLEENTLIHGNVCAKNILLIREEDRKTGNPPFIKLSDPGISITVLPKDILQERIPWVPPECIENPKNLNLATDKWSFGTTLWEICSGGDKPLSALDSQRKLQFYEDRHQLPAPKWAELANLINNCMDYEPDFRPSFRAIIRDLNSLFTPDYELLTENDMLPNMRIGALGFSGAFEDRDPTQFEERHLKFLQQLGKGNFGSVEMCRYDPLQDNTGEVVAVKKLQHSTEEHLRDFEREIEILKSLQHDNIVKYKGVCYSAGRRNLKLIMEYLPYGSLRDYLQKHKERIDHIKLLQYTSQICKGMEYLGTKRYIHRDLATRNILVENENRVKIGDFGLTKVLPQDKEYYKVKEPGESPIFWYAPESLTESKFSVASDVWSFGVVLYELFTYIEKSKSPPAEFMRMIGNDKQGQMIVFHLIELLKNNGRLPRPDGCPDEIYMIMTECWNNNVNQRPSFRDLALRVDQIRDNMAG
# Sequence of Tyrosine-protein kinase JAK2 (Homo sapiens), O60674 [V617F] (O60674 whole entry V617F): as the sequence (O60674 whole entry) above, with V617F counted along it
# Sequence of Tyrosine-protein kinase JAK2 (Mus musculus), Q62120 [V617F] (Q62120 as listed by the source): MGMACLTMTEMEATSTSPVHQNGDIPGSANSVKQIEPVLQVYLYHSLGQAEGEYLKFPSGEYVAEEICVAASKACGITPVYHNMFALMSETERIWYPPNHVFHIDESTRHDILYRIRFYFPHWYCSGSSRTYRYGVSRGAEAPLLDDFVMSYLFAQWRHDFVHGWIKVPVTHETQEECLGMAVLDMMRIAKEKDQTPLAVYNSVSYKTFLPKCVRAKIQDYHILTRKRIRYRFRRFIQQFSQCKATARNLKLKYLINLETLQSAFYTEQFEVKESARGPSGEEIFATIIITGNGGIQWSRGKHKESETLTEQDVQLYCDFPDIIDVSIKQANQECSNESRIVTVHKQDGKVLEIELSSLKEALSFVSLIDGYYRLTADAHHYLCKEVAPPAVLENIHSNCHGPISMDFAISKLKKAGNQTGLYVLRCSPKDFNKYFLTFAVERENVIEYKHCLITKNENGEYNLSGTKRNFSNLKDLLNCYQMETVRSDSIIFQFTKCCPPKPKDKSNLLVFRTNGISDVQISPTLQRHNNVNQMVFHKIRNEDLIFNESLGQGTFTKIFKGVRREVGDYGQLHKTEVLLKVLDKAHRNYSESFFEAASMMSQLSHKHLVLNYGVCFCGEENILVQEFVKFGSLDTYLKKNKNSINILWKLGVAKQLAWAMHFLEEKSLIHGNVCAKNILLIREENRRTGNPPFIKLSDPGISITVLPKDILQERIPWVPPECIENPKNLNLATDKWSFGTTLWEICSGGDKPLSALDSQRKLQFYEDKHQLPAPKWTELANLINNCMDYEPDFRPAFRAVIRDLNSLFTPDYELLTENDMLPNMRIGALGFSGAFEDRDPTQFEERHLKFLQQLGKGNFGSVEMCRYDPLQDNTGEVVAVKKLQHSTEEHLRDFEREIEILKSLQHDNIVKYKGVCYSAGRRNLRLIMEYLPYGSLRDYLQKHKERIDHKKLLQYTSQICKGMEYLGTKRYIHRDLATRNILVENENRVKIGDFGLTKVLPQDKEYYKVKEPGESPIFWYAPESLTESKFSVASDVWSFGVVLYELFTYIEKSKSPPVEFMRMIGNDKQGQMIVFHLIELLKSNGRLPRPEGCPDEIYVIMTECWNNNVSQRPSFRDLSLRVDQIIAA
compound,measurement,setting,value
C1=N/C2=N/c3ccc(OCCN4CCCC4)c(c3)COC/C=C/COCc3cccc(c3)C(=C1)N2 [PACRITINIB],IC50,[1],2.03 µM
same,IC50,[2],0.75 µM
same,Activity,[3],Dose-Dependent Effect
same,Activity,[4],Dose-Dependent Effect
same,EC50,"[4]; SET-2, 16 h",0.571 µM
same,IC50,[5],0.067 µM
same,inhibition,[6],Dose-Dependent Effect
same,inhibition,[7],Active
same,IC50,[8],2.04 µM
same,IC50,[9],1.4 µM
same,Activity,[10],Dose-Dependent Effect
same,IC50,[11],0.047 µM
same,Activity,[12],Dose-Dependent Effect
same,EC50,[12],1.12 µM
same,inhibition,[13],Active
same,inhibition,[14],Active
same,IC50,[15],0.348 µM
same,IC50,[16],0.917 µM
same,inhibition,[17],Tde
same,IC50,[18],2.18 µM
same,inhibition,[19],Active
same,Activity,[20],Dose-Dependent Effect
same,inhibition,[21],Dose-Dependent Effect
same,IC50,[22],1.28 µM
same,Activity,[23],Dose-Dependent Effect
same,IC50,[24],2.44 µM
same,inhibition,[25],Dose-Dependent Effect
same,FIC50,[26],0.019 µM
same,inhibition in vivo at 150 mg/kg,[27],61%
same,inhibition,[28],Active
same,EC50,[29],0.224 µM
